Screens: PubChem, several laboratories
A selection: hits, their analogues and other compounds. The true share with any hit is near 9.6%.
HCT116 bCat-KO = beta-catenin-lacking colon tumor cell growth suppression; HCT116 beta-catenin knockout viability, CellTiter-Glo, 60 h; stronger effect = lower value; AID 818; actives 1.5% (n = 140,000); viability, % at 10 µM;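 active means viability at or under a set limit, the compound median less 4 SD, cut at about 6% in these data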;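 further: 0% = Hyamine 1622 control at 20 µM and 100% = untreated cell control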
Lmaj promast = inhibitors of Leishmania major promastigote growth; inhibition, % at 10 µM; Leishmania major promastigotes, resazurin fluorescence viability; actives 9% (n = 200,000); AID 1063; in the data active means inhibition above about 50%;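 further: promastigotes grown with compound for 44 hours at 28 °C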
HCT116 PTEN-null = suppresses growth of cells with PTEN deletion; HCT116 PTEN-null viability, CellTiter-Glo, 60 h; stronger effect = lower value; viability, % at 10 µM; actives 1.2% (n = 140,000); AID 827;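 active means viability at or below a set limit, 4 SD under the median of all tested compounds, cut at about 3.7% in these data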;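 further: PTEN knockout HCT116 line with beta catenin targeted HCT116 as companion control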
TNAP inh noacc = blocks human TNAP activity with no phosphate acceptor present; P05186; purified TNAP, CDP-star luminescence, 30 min; inhibition, % at 20 µM; actives 0.26% (n = 200,000);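 active means tissue-nonspecific alkaline phosphatase inhibition above about 50% at 20 µM in the single-dose screen, limit read from the data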;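 further: 0% = DMSO negative control and 100% = EDTA positive control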
Target sequence (P05186 whole entry, looked up): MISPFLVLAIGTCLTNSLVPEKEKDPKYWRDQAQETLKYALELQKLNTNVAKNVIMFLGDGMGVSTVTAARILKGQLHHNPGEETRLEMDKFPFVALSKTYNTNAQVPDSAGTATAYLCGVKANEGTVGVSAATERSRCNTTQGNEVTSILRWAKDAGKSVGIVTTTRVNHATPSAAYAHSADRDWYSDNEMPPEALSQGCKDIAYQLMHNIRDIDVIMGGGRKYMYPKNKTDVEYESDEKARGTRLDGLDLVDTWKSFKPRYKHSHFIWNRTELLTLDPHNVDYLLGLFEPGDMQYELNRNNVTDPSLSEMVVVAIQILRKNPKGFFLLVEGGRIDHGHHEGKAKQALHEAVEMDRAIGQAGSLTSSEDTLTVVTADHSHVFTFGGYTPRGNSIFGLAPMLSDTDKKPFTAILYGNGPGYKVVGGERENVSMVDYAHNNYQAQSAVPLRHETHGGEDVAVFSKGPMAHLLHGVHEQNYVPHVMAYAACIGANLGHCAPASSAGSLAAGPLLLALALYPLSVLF
TNAP inh hiacc = TNAP (human) inhibition, high acceptor; purified TNAP, CDP-star luminescence, 1 M DEA; inhibition, % at 20 µM; actives 0.03% (n = 200,000);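 active means over 50% inhibition of tissue-nonspecific alkaline phosphatase at 20 µM in the single-dose screen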;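 further: plate controls were DMSO wells for no effect and EDTA-quenched wells as full inhibition for full effect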
TNAP act hiacc = increases human TNAP activity under high phosphate acceptor concentration. purified TNAP, CDP-star luminescence, 1 M DEA, 30 min; stronger effect = higher value; 0 = EDTA background, 1 = DMSO-only activity. P05186. 200,000 tested, under 10 active. activation factor at 20 µM;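 active means activation factor at least 2 at 20 µM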
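Control set: EDTA negative control, DMSO positive control / Assay system: human TNAP / Quantity: TNAP 1/800 final / Evaluation: TNAP activation factor scaled between EDTA and DMSO control wells / Measured by: luminescent substrate turnover signal / Compound dosing: one dose, 20 µM / Times: 30 min enzyme reaction at room temperature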
The depositor's hits bear a star; . = no result given.

SMILES	HCT116 bCat-KO	Lmaj promast	HCT116 PTEN-null	TNAP inh noacc	TNAP inh hiacc	TNAP act hiacc
CN1CCN(CC(C)(C)NS(=O)(=O)c2ccc(Cl)cc2)CC1	94	94*	103	-15	-5	1
CCOC(=O)Cc1csc(NC(=O)CSc2nnc(-c3ccncc3)o2)n1	.	51*	.	-2	-4	1
CN(C)c1ncnc2c1ncn2C1OC(CO)C(O)C1O (centres undefined)	5.2*	-4	4	-11	-4	1
CCOc1cc(CNCCCN2CCOCC2)ccc1OCC(=O)Nc1cccc2ccccc12	69	100*	70	-1	-10	1.1
COc1cc(CNCCO)ccc1OCC(=O)Nc1ccc(Br)cc1	94	100*	102	-4	1	1
CC(=O)N1CCC(=NNc2ccnc3cc(Cl)ccc23)CC1	.	86*	.	1	0	1
Oc1ccc(NCc2ccccc2OCc2ccccc2F)cc1	53	100*	60	-6	-4	1
O=C(Nc1ccc(Cl)cn1)C1CCCN1S(=O)(=O)c1ccc(Cl)cc1 (centres undefined)	75	53*	72	-10	-4	1
O=C(NC(=S)N1CCc2ccccc21)c1ccccc1Br	91	-4	101	-2	4	1
COC(=O)c1ccccc1N1C(=O)C2C(C1=O)[C@H]1C=C[C@@H]2C1 (some centres undefined)	105	2	102	-10	-2	1
CCCCN(CC)CCCNC(=O)c1csc2c1CCCCC2	.	87*	.	-15	-2	1
O=C(Nc1nc(-c2ccc(S(=O)(=O)N3CCCCCC3)cc2)cs1)c1ccccc1	53	12	61	-12	-3	1
COCC(=O)Nc1ncc(S(=O)(=O)c2ccc([N+](=O)[O-])cc2)s1	.	5	.	-13	-7	1.1
Cc1c(Cl)cccc1Nc1nc(N)nc(CSC(=S)N2CCOCC2)n1	.	16	.	-3	-8	1.1
Cc1ccc(CSc2nnc3ccc(-c4ccncc4)nn23)cc1	.	17	.	-11	-3	1
CC(C)(CNC(=O)c1ccc([N+](=O)[O-])c(Cl)c1)CNC(=O)c1ccc([N+](=O)[O-])c(Cl)c1	2.0*	88*	2.1*	-4	-4	1
CCOc1ccc(-n2c(SCC(=O)c3c(N)n(C)c(=O)n(C)c3=O)nnc2-c2cccnc2)cc1	95	48	100	-13	-8	1.1
COCC(C)NC(=O)c1oc2c(c1C)C1(CCC2)SCCS1 (centres undefined)	95	2	99	-5	3	1
COc1ccc(-n2cc(-c3ccccc3)[n+]3c2CCCCC3)cc1	.	100*	.	-6	0	1
N#CC1=C2SCC(O)(c3ccccc3)N2C(=O)CC1c1cccs1 (centres undefined)	19	90*	21	-7	-4	1
O=C(N/N=C/c1c(F)c(F)c(F)c(F)c1F)c1cccc(S(=O)(=O)N2CCOCC2)c1	.	-2	.	-10	-2	1
O=S(=O)(NC1CCN(Cc2ccccc2)CC1)c1cccc2cccnc12	60	67*	55	-7	-2	1
CCCCC(=O)OCC(=O)Nc1cccc(S(=O)(=O)NC2=NCCCCC2)c1	.	4	.	-7	-4	1
O=C(Nc1ccc(Cl)cn1)c1ccc(-c2cc(Cl)ccc2Cl)o1	3.1*	-8	7	-8	-2	1
N#Cc1ccc(-c2csc(NNC(=O)c3ccccc3)n2)cc1	10	-7	10	-18	2	1
SMILES	HCT116 bCat-KO	Lmaj promast	HCT116 PTEN-null	TNAP inh noacc	TNAP inh hiacc	TNAP act hiacc
Cc1ccc(C(=O)C(C)N(C(=O)c2ccc(Cl)cc2Cl)N2C(=O)CCCC2=O)cc1 (centres undefined)	.	25	.	-2	-1	1
CCn1ccc(C(=O)Nc2cccc(Cl)c2)n1	.	-10	.	-4	-5	1.1
C=CCn1c(=N)c(C(=O)OCC)cc2c(=O)n3cc(C)ccc3nc21	.	.	.	-7	-4	1
C=C(C)C1CC=C(C)/C(=N/NC(=O)COc2ccccc2C)C1 (centres undefined)	82	4	84	-3	-4	1
O=C(CN1CCC(c2nc3ccccc3s2)CC1)NCc1ccccc1	33	87*	40	-2	0	1
CCN1CCCC1CN(Cc1cc2ccc(C)cc2[nH]c1=O)C(=S)Nc1ccccc1OC (centres undefined)	88	-5	95	-8	-1	1
CCCn1nnnc1NCc1c(F)cccc1Cl	.	-7	.	-8	-4	1
CC(C)Oc1ccccc1C1Nc2ccccc2C(=O)N1c1ccc2c(c1)OCCO2 (centres undefined)	85	63*	79	-5	2	1
Cc1ccc(Cn2c(O)c(N=NC(=S)Nc3ccccc3F)c3ccccc32)cc1	.	97*	.	32	18	0.8
Cc1cc(=O)n(-c2ccc(Cl)cc2)c(=O)[nH]1	.	-4	.	-16	-3	1
C=CCN(CC=C)C(=S)NC(=O)Cc1cccc2ccccc12	.	-8	.	0	-3	1
CCc1ccc(NC(=S)NC2CC3CCCC(C2)N3Cc2ccccc2)cc1 (centres undefined)	.	95*	.	-138	-21	1.2
CCC(C)N(CC(=O)Nc1cccc(C)c1C)C(=O)CCl (centres undefined)	.	64*	.	-12	-6	1.1
COCCN1C(=O)c2oc3ccccc3c(=O)c2C1c1ccc(OC)c(OC)c1 (centres undefined)	0.1*	-3	0.2*	-9	-1	1
CCOc1ccccc1NC(=O)CCCN1C(=S)NC(C)(C)CC1C (centres undefined)	94	52*	110	0	-2	1
CC(C)C(NC(=O)c1ccc(F)cc1)C(=O)OCC(=O)N1CC(=O)Nc2ccccc21 (centres undefined)	93	68*	92	4	-3	1
Cc1ccc(Nc2nc(CSc3nnc(-c4cccnc4)n3-c3ccccc3F)cs2)cc1	90	89*	82	-4	-8	1.1
Cc1cc(C)c2c(=O)n(CC(=O)N3CCC(N4CCCCC4)CC3)sc2n1	1.8*	4	1.9*	-13	-3	1
C#CC[N+]1(CC#Cc2ccccc2)CCOCC1	91	-4	104	-5	-3	1
